Activity calls are given as the source filed them. The rule behind the calls is not given here.
What was measured:
[1] = target: T1, Receptor-type tyrosine-protein kinase FLT3 (Mus musculus) (UniProt Q00342); assay: Inhibition of FLT3 phosphorylation in mouse Ba/F3 cells transfected with FLT3-ITD cells at 500 nM after 90 mins by Western blot analysis; type: cell-based; conditions: BaF3
T1 sequence (whole entry): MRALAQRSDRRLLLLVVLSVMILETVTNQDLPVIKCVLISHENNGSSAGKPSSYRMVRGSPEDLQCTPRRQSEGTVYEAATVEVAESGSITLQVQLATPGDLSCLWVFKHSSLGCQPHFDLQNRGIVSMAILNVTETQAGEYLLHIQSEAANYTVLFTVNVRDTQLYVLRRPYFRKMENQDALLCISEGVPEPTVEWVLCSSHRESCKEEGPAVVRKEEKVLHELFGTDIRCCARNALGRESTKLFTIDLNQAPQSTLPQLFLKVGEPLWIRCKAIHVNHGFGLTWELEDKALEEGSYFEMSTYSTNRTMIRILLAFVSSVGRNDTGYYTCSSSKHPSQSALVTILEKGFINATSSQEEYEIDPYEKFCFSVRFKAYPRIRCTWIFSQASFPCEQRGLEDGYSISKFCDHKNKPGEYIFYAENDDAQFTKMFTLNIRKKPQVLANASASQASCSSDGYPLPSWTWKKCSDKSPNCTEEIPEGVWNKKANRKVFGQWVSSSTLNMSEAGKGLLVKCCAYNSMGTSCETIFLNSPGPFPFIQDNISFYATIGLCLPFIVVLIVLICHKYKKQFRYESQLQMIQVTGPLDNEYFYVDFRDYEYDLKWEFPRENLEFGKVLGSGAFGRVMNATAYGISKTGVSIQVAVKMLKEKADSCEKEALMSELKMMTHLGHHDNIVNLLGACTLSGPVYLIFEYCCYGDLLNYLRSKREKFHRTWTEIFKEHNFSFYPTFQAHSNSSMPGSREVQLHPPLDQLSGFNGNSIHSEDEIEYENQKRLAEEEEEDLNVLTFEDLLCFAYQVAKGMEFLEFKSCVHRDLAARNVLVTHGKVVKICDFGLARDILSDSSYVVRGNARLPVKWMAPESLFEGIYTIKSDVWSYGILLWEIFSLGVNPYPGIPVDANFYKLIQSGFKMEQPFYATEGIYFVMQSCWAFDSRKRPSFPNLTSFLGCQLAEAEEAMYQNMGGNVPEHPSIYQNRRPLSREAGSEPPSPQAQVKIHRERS
Method in brief: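 Ba/F3-FLT3-ITD cells were treated for 90 min with increasing doses. They were lysed in buffer with 1 mM NaVO4 and protease inhibitors, then reduced and run on Bis-Tris 4–12% gels for Western blot. Phospho-FLT3 and phospho-STAT5 were detected, with total FLT3 and STAT5 as loading controls.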

[2] = system: MV4-11; assay: Cytotoxicity against human MV4-11 cells after 72 hrs by plate reader analysis; type: functional, cell-based; conditions: MV4-11, 72 h
[3] = system: MOLM-13; assay: Cytotoxicity against human MOLM13 cells after 72 hrs by plate reader analysis; type: functional, cell-based; conditions: MOLM-13, 72 h
[4] = target: Tyrosine-protein kinase Yes (Homo sapiens) (UniProt P07947); assay: Inhibition of YES (unknown origin) transfected in mouse Ba/F3 cells at 1 uM after 24 hrs; type: cell-based; conditions: BaF3
[5] = target: T2, Ephrin type-A receptor 8 (Homo sapiens) (UniProt P29322); assay: Inhibition of EPHA8 (unknown origin) transfected in mouse Ba/F3 cells at 1 uM after 24 hrs; type: cell-based; conditions: BaF3
T2 sequence (whole entry): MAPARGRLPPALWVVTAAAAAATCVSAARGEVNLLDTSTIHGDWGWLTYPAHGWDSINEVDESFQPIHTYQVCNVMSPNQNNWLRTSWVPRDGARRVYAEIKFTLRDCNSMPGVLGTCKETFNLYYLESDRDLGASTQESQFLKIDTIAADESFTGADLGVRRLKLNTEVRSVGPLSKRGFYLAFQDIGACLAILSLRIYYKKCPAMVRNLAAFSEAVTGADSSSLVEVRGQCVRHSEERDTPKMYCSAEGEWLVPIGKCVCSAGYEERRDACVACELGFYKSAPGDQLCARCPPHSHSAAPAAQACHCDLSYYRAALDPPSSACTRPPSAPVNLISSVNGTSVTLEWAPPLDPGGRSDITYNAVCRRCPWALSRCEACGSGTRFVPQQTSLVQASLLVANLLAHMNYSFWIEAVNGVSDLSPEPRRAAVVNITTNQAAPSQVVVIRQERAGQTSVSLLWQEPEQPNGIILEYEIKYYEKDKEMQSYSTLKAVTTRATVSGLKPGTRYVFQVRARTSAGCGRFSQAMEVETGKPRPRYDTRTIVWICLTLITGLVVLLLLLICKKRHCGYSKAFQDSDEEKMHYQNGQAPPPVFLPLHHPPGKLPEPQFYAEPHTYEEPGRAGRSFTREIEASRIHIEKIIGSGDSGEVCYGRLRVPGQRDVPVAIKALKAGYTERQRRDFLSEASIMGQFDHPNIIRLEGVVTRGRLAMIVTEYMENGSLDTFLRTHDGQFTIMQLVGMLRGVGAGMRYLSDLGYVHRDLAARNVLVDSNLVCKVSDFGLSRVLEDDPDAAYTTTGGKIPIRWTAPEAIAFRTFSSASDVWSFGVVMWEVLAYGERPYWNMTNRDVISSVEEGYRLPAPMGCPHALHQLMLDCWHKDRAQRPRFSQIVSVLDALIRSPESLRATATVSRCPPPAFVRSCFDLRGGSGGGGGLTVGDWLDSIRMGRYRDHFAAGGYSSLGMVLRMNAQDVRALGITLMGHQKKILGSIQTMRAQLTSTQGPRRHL
Method in brief: (§1)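 Kinase specificity panel: each Ba/F3 line transformed with one of 24 tyrosine kinases depends on that kinase to grow. Cells were given compound at 1 or 5 µM for 24 h, with DMSO as comparator. Percentage growth was read by ATP-lite luminescence and reported as mean ± SEM.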

[6] = target: Fibroblast growth factor receptor 3 (Homo sapiens) (UniProt P22607); assay: Inhibition of FGFR3 (unknown origin) transfected in mouse Ba/F3 cells at 1 uM after 24 hrs; type: cell-based; conditions: BaF3; method in brief: as §1
[7] = target: Tyrosine-protein kinase Fyn (Homo sapiens) (UniProt P06241); assay: Inhibition of FYN (unknown origin) transfected in mouse Ba/F3 cells at 1 uM after 24 hrs; type: cell-based; conditions: BaF3; method in brief: as §1
[8] = target: Tyrosine-protein kinase receptor UFO (Homo sapiens) (UniProt P30530); assay: Inhibition of AXL (unknown origin) transfected in mouse Ba/F3 cells at 1 uM after 24 hrs; type: cell-based; conditions: BaF3; method in brief: as §1
[9] = target: Tyrosine-protein kinase HCK (Homo sapiens) (UniProt P08631); assay: Inhibition of HCK (unknown origin) transfected in mouse Ba/F3 cells at 1 uM after 24 hrs; type: cell-based; conditions: BaF3; method in brief: as §1
Sequence of Tyrosine-protein kinase HCK (Homo sapiens) (P08631 2-526 limits assumed): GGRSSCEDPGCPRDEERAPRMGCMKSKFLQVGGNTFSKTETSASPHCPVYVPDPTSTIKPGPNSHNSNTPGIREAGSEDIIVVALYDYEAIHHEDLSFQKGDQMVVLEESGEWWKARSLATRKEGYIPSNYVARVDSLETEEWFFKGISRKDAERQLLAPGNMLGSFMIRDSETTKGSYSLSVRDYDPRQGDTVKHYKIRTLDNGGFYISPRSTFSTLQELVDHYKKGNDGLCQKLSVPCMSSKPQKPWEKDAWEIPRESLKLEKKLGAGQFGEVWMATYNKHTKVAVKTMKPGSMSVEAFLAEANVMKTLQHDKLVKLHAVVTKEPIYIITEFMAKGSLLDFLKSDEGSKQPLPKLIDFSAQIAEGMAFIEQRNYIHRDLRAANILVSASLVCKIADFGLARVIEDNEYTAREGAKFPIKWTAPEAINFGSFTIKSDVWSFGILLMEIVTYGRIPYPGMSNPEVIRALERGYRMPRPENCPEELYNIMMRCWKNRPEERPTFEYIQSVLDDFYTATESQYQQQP

Sequence of Fibroblast growth factor receptor 3 (Homo sapiens) (P22607 23-806 limits assumed): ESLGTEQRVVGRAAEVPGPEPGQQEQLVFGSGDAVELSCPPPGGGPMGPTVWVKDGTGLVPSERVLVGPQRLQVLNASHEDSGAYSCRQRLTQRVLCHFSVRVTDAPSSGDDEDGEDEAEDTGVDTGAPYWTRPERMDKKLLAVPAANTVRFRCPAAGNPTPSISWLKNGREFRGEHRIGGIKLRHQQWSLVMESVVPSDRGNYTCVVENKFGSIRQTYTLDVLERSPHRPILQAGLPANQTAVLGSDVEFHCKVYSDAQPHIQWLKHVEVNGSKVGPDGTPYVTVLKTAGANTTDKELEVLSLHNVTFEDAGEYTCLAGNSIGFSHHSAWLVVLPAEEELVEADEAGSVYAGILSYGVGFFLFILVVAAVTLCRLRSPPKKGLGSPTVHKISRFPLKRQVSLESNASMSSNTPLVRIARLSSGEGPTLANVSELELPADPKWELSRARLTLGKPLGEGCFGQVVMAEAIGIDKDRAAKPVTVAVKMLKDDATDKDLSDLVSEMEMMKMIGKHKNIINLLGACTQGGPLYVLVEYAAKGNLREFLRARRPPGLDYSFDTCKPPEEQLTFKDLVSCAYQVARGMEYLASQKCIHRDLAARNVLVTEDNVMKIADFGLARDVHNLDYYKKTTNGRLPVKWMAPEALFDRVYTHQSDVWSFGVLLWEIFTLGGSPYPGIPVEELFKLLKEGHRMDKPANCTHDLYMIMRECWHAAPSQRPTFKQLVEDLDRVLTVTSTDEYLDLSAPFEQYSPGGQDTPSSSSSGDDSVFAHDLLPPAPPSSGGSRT
Sequence of Tyrosine-protein kinase receptor UFO (Homo sapiens) (P30530 whole entry): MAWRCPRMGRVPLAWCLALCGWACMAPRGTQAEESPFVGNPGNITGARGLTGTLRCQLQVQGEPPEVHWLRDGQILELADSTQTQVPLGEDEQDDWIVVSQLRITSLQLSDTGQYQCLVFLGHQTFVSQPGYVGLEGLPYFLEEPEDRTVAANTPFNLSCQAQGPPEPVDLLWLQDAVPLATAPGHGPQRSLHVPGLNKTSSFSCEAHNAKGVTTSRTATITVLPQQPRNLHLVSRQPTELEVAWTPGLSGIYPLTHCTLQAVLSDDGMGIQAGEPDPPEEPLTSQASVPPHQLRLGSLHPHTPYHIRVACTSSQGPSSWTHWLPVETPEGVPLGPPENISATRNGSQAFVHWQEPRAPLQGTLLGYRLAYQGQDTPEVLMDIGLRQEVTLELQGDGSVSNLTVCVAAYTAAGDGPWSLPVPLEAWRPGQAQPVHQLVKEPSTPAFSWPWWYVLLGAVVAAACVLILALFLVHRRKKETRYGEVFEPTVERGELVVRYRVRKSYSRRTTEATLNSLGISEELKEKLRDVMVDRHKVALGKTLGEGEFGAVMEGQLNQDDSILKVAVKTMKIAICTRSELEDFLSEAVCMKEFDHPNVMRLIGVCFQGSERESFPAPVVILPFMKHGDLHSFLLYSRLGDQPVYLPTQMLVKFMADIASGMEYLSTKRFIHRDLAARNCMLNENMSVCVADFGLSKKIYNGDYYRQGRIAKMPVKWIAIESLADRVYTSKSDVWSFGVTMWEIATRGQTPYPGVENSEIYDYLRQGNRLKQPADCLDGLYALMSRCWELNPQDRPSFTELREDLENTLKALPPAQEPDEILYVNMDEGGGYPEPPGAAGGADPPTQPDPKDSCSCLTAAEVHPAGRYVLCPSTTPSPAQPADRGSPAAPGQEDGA
Sequence of Tyrosine-protein kinase Fyn (Homo sapiens) (P06241 2-537 limits assumed): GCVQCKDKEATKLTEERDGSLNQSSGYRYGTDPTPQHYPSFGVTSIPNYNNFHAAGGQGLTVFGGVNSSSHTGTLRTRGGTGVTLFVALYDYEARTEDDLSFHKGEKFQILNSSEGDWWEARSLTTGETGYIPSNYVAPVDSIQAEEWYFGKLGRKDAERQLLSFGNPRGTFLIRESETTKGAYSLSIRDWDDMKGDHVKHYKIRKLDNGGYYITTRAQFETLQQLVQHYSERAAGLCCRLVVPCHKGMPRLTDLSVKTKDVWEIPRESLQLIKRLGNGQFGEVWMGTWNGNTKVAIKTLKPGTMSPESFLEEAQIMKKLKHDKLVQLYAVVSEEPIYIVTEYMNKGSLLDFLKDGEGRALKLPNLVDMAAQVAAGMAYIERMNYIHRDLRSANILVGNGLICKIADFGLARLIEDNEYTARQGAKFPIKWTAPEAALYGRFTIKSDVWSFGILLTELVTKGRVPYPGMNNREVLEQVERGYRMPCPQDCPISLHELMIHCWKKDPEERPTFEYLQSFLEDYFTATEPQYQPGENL
Sequence of Tyrosine-protein kinase Yes (Homo sapiens) (P07947 2-543 limits assumed): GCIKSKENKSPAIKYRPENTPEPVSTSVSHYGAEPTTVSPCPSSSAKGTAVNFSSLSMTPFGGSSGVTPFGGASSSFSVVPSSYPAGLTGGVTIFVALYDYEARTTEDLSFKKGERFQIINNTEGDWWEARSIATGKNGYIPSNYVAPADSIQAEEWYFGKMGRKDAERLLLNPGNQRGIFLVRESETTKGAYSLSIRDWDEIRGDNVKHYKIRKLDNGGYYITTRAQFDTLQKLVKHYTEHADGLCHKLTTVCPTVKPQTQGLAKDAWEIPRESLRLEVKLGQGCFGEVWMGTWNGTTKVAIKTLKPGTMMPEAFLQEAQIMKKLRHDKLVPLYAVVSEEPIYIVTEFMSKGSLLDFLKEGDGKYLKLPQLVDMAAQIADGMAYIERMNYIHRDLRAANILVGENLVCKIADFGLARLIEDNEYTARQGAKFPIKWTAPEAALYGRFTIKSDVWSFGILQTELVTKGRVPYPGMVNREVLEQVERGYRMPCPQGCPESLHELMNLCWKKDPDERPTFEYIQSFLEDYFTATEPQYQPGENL

**Q.** With `Cc1ccc(-n2cnc3cc(Nc4nnc(C)c5ccccc45)ccc32)cc1` as the compound, how does the inhibition [1] read?
**A.** Active

**Q.** And the EC50 [2]?
**A.** 3410 nM

**Q.** What about the EC50 [3] of the same compound?
**A.** 332 nM

**Q.** Which inhibition [4] does the source give for `COc1ccc(C(=O)Nc2cc(-c3ccccc3)[nH]n2)cc1` here?
**A.** inactive

**Q.** What about the inhibition [5] of the same compound?
**A.** inactive

**Q.** What about the inhibition [6] of the same compound?
**A.** inactive

**Q.** What about the inhibition [7] of the same compound?
**A.** inactive

**Q.** What about the inhibition [8] of the same compound?
**A.** inactive

**Q.** And the inhibition [9]?
**A.** inactive

**Q.** And the EC50 [2]?
**A.** 142 nM

**Q.** What about the EC50 [3] of the same compound?
**A.** 292 nM

**Q.** Which results are given for `Cc1cccc(C(=O)Nc2cc(-c3ccc(F)cc3)n[nH]2)c1`?
**A.** inhibition [4]: inactive; inhibition [1]: Active; inhibition [5]: inactive; inhibition [6]: inactive; inhibition [7]: inactive; inhibition [8]: inactive; inhibition [9]: inactive; EC50 [2]: 1780 nM; EC50 [3]: 630 nM

**Q.** Which inhibition [1] does the source give for `Fc1ccc(-c2n[nH]cc2-c2ccncc2)cc1Cl` here?
**A.** Active

**Q.** What about the EC50 [2] of the same compound?
**A.** 2760 nM

**Q.** What about the EC50 [3] of the same compound?
**A.** 258 nM

**Q.** Which results are given for `Cc1ccc(-c2cc(NC(=O)c3ccc(F)cc3)[nH]n2)cc1`?
**A.** inhibition [4]: inactive; inhibition [1]: Active; inhibition [5]: inactive; inhibition [6]: inactive; inhibition [7]: inactive; inhibition [8]: inactive; inhibition [9]: inactive; EC50 [2]: 2820 nM; EC50 [3]: 612 nM
